B1: tRNA (parent)
chain: GUUCCGUUGGCGUAAUGGUAACGCGUCUCCCUCCUAAGGAGAAGACUGCGGGUUCGAGUCCCGUACGGAACG

In this series the parent is B1. Description: yeast fitness, log relative to wild type (ln ratio); higher = fitter; tRNA-Arg(CCU), competitive growth, 37 C, 1 M NaCl. A digest of the protocol: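 Fitness is the natural log of a genotype's generation count divided by that of the wild type. A combinatorial library of tRNA-Arg(CCU) variants sat on a HIS3 centromeric plasmid in BY4742 lacking the chromosomal gene, from two independent transformations. Pools grew 4 generations in SC-HIS at 30 °C, then ~6.5 generations (~26.5 h) in SC-HIS 1M NaCl at 37 °C, with three outputs per input. Generations came from OD-scaled log2 output/input frequency, inverse-variance weighted across replicates, with variants counted by 125 bp paired-end Illumina sequencing.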
For the variant G1A U2G G6A C27U C46U A70G, the “yeast fitness (ln)” value is -0.237.
For G1A U2G G6A C27U C46U A70U the value was -0.189; for G1A U2G G6A C46U C71U, -0.247.
Take G1A U2G G6U C27U A43C A69G A70U C71U: the “yeast fitness (ln)” value is -0.494.
The figure for G1A U2G G6A C27U A43C C71U is -0.357.
For G1A U2G G6U C27U A43C C46U C71U the value was -0.277; for G1A U2G G6A A69G A70U, -0.153.
For G1A U2G G6A A69G A70G the value was -0.333.
G1A U2G G6U A43C C46U C66A A70U C71U: the “yeast fitness (ln)” value is -0.0885.
For G1A U2G G6U A43C C66U A70U the value was -0.284.
On to G1A U2G G6U A43C C66U A70G, for which the “yeast fitness (ln)” value is -0.271.
The figure for G1A U2G G6A A43C C46U C66A A70G C71U is -0.169; for G1A U2G G6A C27U C46U C66A A70U it is -0.187; for G1A U2G G6A A70U C71U it is -0.0851.
The figure for G1A U2G G6A C27U A43C C66A A69G A70G C71U is -0.351; for G1A U2G G6A C27U A43C C46U C66A C71U it is -0.323; for G1A U2G G6A C27U A43C C46U A69G A70G it is -0.382.
Regarding G1A U2G G6A C27U A43C C46U A69G A70U, the “yeast fitness (ln)” value was -0.279.
As to G1A U2G G6A C27U A43C C46U A70U C71U, the “yeast fitness (ln)” value was -0.307.
For G1A U2G G6A C27U A43C C46U C66U A70U, the “yeast fitness (ln)” value is -0.226.
The figure for G1A U2G G6A C27U A43C C46U C66U A70G is -0.216.
For G1A U2G G6A A43C C66U A69G A70U C71U, the “yeast fitness (ln)” value was -0.396.
As for G1A U2G G6A C27U C66U A69G A70U, the “yeast fitness (ln)” value was -0.26.
The figure for G1A U2G G6A C27U C66U A69G A70G is -0.431; for G1A U2G G6A C66U A69G A70U C71U it is -0.33; for G1A U2G G6A C27U A43C A69G A70U C71U it is -0.484.
For G1A U2G G6A C46U A70G C71U the value was -0.245; for G1A U2G G6A A69G C71U, -0.244; for G1A U2G G6U C27U A43C A70U C71U, -0.415.
In the case of G1A U2G G6U C27U A43C A69G C71U, the “yeast fitness (ln)” value was -0.479.
The figure for G1A U2G G6A C46U C66A A70G C71U is -0.185; for G1A U2G G6U A43C C46U C66U A70G C71U it is -0.418.
The figure for G1A U2G G6U A43C C66U A69G A70G is -0.371; for G1A U2G G6U A43C C66U A69G A70U it is -0.255; for G1A U2G G6A C66U A69G A70G C71U it is -0.366.
Turning to G1A U2G G6A C27U A43C A70U C71U, the “yeast fitness (ln)” value was -0.365.
The figure for G1A U2G G6U C27U A43C C46U A70G is -0.387.
For G1A U2G G6U C27U A43C C46U A70U the value was -0.341.
For G1A U2G G6U A43C C66A A70U, the “yeast fitness (ln)” value was -0.282.
With G1A U2G G6U A43C C66A A70G, the “yeast fitness (ln)” value is -0.251.
For G1A U2G G6A C27U C46U C66A A69G A70G C71U the value was -0.317; for G1A U2G G6U C27U C46U A69G A70U C71U, -0.43.
For G1A U2G G6A C46U C66U A69G A70U C71U the value was -0.141; for G1A U2G G6A C27U A43C C46U C66U A69G A70U C71U, -0.384; for G1A U2G G6U C27U A43C C46U A70U C71U, -0.339.
For G1A U2G G6U A43C C66A C71U the value was -0.265.
As for G1A U2G G6U C27U A43C C46U C66U C71U, the “yeast fitness (ln)” value is -0.526.
As to G1A U2G G6U C27U A43C C46U C66U A69G A70U C71U, the “yeast fitness (ln)” value is -0.434.
In the case of G1A U2G G6A A43C C46U C66U A69G A70U, the “yeast fitness (ln)” value is -0.306.
The figure for G1A U2G G6A A43C C46U C66U A69G A70G is -0.275; for G1A U2G G6A C46U C66A A70U C71U it is -0.134; for G1A U2G C71U it is -0.218.
For G1A U2G G6U A43C C46U A70U the value was -0.235; for G1A U2G G6U A43C C46U A70G, -0.235.
For G1A U2G G6A C27U C66U C71U the value was -0.344; for G1A U2G G6U A43C C66U A70U C71U, -0.237; for G1A U2G G6A C66U A70G C71U, -0.578.
For the variant G1A U2G G6U A43C C46U C66A A69G A70U C71U, the “yeast fitness (ln)” value was -0.314.
G1A U2G G6A C46U C66A A69G A70G C71U: the “yeast fitness (ln)” value is -0.354.
For G1A U2G G6A C46U C66U A70G C71U the value was -0.517.
The figure for G1A U2G G6A C27U C66A A70U C71U is -0.457.
For G1A U2G G6U C27U A69G A70G the value was -0.376; for G1A U2G G6U C27U A69G A70U, -0.362; for G1A U2G G6A C27U C66U A70U C71U, -0.164.
Take G1A U2G G6A C27U A43C A69G A70G: the “yeast fitness (ln)” value is -0.341.
With G1A U2G G6A C27U A43C A69G A70U, the “yeast fitness (ln)” value is -0.379.
For G1A U2G G6A C27U C46U A69G A70G C71U the value was -0.332; for G1A U2G G6A A43C C46U C66U A70G C71U, -0.266; for G1A U2G G6U, -0.102.
The figure for G1A U2G G6A is -0.0537; for G1A U2G G6U A43C C46U C71U it is -0.335; for G1A U2G G6U C27U A43C C46U A70G C71U it is -0.426.
For G1A U2G G6U C27U C46U A69G A70U the value was -0.314.
On to G1A U2G G6U C27U C46U A69G A70G, for which the “yeast fitness (ln)” value is -0.474.
The figure for G1A U2G G6A C27U C46U C66U A69G C71U is -0.332; for G1A U2G G6A C66U A70U C71U it is -0.0116.
For G1A U2G G6A C27U C46U C66A C71U the value was -0.179; for G1A U2G G6A C27U A43C C66U A69G A70U C71U, -0.489.
Take G1A U2G G6A C46U: the “yeast fitness (ln)” value was -0.0789.
The figure for G1A U2G G6A C27U C46U C66U A69G A70G C71U is -0.407; for G1A U2G G6A A43C A69G C71U it is -0.506.
As for G1A U2G G6U A43C C66A A69G A70G C71U, the “yeast fitness (ln)” value is -0.412.
In the case of G1A U2G G6A C27U C66A A69G A70G C71U, the “yeast fitness (ln)” value is -0.353.

(Values after the RNAGym collection of RNA variant scans (doi:10.1038/s41586-018-0170-7).)
